Source: ChEMBL document CHEMBL1142169, “In vitro antibacterial activity of the pyrrolopyrazolyl-substituted oxazolidinone RWJ-416457” (2007)
Converted amounts (≈) assume the structure as drawn.

Experiments:
Assay type in all cases: functional
Staphylococcus [1] = assay: Antibacterial activity against methicillin-susceptible coagulase-negative staphylococci
Outline: (§1)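 MIC by CLSI (formerly NCCLS) broth microdilution for aerobically growing bacteria.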

Staphylococcus aureus [2] = assay: Antibacterial activity against methicillin-resistant Staphylococcus aureus OC 2878 by time kill experiments
Outline: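 Time-kill by CLSI methodology with drug at four times the MIC against MRSA OC 2878, alongside a drug-free control culture. Viable counts were followed over time.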

Enterococcus faecalis [3] = assay: Antibacterial activity against linezolid-susceptible Enterococcus faecalis; outline: as §1
Streptococcus pyogenes = assay: Antibacterial activity against macrolide-resistant Streptococcus pyogenes; outline: as §1
Enterococcus faecium = assay: Antibacterial activity against linezolid-susceptible Enterococcus faecium; outline: as §1
[4] = test system: Mycoplasmoides pneumoniae; assay: Antibacterial activity against Mycoplasma pneumoniae
Outline: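 Microbroth MIC following Waites et al. Isolates were titred in SP4 glucose broth by serial 10-fold dilution to count color changing units. Drug was serially diluted in antibiotic-free SP4 glucose broth and inoculated at 104 CCU/ml, then incubated at 35°C until control wells changed color. The MIC was the lowest concentration preventing color change.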

Streptococcus pneumoniae [5] = assay: Antibacterial activity against penicillin-resistant Streptococcus pneumoniae; outline: as §1
Staphylococcus [6] = assay: Antibacterial activity against methicillin-resistant coagulase-negative staphylococci; outline: as §1
Staphylococcus aureus [7] = assay: Antibacterial activity against methicillin-susceptible Staphylococcus aureus; outline: as §1
Streptococcus pneumoniae [8] = assay: Antibacterial activity against macrolide-resistant Streptococcus pneumoniae; outline: as §1
Legionella pneumophila = assay: Antibacterial activity against Legionella pneumophila
Outline: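 L. pneumophila broth microdilution. Inoculum suspended in buffered yeast extract broth and added to wells holding serial antibiotic dilutions. Incubated aerobically at 34°C to 36°C for 48 h. MIC taken as the lowest concentration inhibiting visible growth.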

Moraxella catarrhalis = assay: Antibacterial activity against Moraxella catarrhalis
Outline: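 MIC determined by the CLSI (formerly NCCLS) broth microdilution procedure for aerobically growing bacteria.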

Enterococcus faecalis [9] = assay: Antibacterial activity against Enterococcus faecalis ATCC 51922 by time kill experiments
Outline: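 Time-kill curves run per CLSI methodology, with drug at four times the MIC measured for the isolate. Growth in drug-containing medium was followed alongside a drug-free control medium over time.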

Staphylococcus aureus [10] = assay: Antibacterial activity against Staphylococcus aureus; outline: as §1
Staphylococcus aureus [11] = assay: Antibacterial activity against community-acquired methicillin-resistant Staphylococcus aureus; outline: as §1
Staphylococcus aureus [12] = assay: Antibacterial activity against methicillin-resistant Staphylococcus aureus; outline: as §1
Streptococcus pneumoniae [13] = assay: Antibacterial activity against fluoroquinolone-resistant Streptococcus pneumoniae; outline: as §1
Streptococcus pneumoniae [14] = assay: Antibacterial activity against Streptococcus pneumoniae; outline: as §1
Staphylococcus aureus [15] = assay: Antibacterial activity against vancomycin-intermediate methicillin-resistant Staphylococcus aureus; outline: as §1
Staphylococcus [16] = assay: Antibacterial activity against coagulase-negative staphylococci; outline: as §1

| SMILES | MIC50 (Staphylococcus [1]) [mg/L] | MIC90 (Staphylococcus [1]) [mg/L] | MIC50 (Enterococcus faecalis [3]) [mg/L] | MIC90 (Enterococcus faecalis [3]) [mg/L] | MIC50 (Streptococcus pyogenes) [mg/L] | MIC90 (Streptococcus pyogenes) [mg/L] | MIC50 (Enterococcus faecium) [mg/L] | MIC90 (Enterococcus faecium) [mg/L] | MIC50 [4] [mg/L] | MIC90 [4] [mg/L] | MIC50 (Staphylococcus [6]) [mg/L] | MIC90 (Staphylococcus [6]) [mg/L] | MIC50 (Staphylococcus aureus [11]) [mg/L] | MIC90 (Staphylococcus aureus [11]) [mg/L] | MIC50 (Staphylococcus aureus [12]) [mg/L] | MIC90 (Staphylococcus aureus [12]) [mg/L] | MIC50 (Staphylococcus aureus [15]) [mg/L] | MIC90 (Staphylococcus aureus [15]) [mg/L] | MIC50 (Staphylococcus [16]) [mg/L] | MIC90 (Staphylococcus [16]) [mg/L] | also measured |
| --- | --- | --- | --- | --- | --- | --- | --- | --- | --- | --- | --- | --- | --- | --- | --- | --- | --- | --- | --- | --- | --- |
| CC(=O)NC[C@H]1CN(c2ccc(N3Cc4cn(C)nc4C3)c(F)c2)C(=O)O1 | 0.5 (≈ 1.34 µM) | 0.5 (≈ 1.34 µM) | 0.5 (≈ 1.34 µM) | 1 (≈ 2.68 µM) | 0.5 (≈ 1.34 µM) | 0.5 (≈ 1.34 µM) | 1 (≈ 2.68 µM) | 1 (≈ 2.68 µM) | 16 (≈ 42.9 µM) | 32 (≈ 85.7 µM) | 0.5 (≈ 1.34 µM) | 1 (≈ 2.68 µM) | 1 (≈ 2.68 µM) | 2 (≈ 5.36 µM) | 1 (≈ 2.68 µM) | 2 (≈ 5.36 µM) | 0.5 (≈ 1.34 µM) | 2 (≈ 5.36 µM) | 0.5 (≈ 1.34 µM) | 1 (≈ 2.68 µM) | MIC (Staphylococcus aureus [2]): 1 mg/L (≈ 2.68 µM); MIC50 (Streptococcus pneumoniae [5]): 0.5 mg/L (≈ 1.34 µM); MIC90 (Streptococcus pneumoniae [5]): 0.5 mg/L (≈ 1.34 µM); MIC50 (Staphylococcus aureus [7]): 1 mg/L (≈ 2.68 µM); MIC90 (Staphylococcus aureus [7]): 2 mg/L (≈ 5.36 µM); MIC50 (Streptococcus pneumoniae [8]): 0.5 mg/L (≈ 1.34 µM); MIC90 (Streptococcus pneumoniae [8]): 0.5 mg/L (≈ 1.34 µM); MIC50 (Legionella pneumophila): 4 mg/L (≈ 10.7 µM); MIC90 (Legionella pneumophila): 8 mg/L (≈ 21.4 µM); MIC50 (Moraxella catarrhalis): 2 mg/L (≈ 5.36 µM); MIC90 (Moraxella catarrhalis): 4 mg/L (≈ 10.7 µM); MIC (Enterococcus faecalis [9]): 1 mg/L (≈ 2.68 µM); MIC50 (Staphylococcus aureus [10]): 1 mg/L (≈ 2.68 µM); MIC90 (Staphylococcus aureus [10]): 2 mg/L (≈ 5.36 µM); MIC50 (Streptococcus pneumoniae [13]): 0.5 mg/L (≈ 1.34 µM); MIC90 (Streptococcus pneumoniae [13]): 0.5 mg/L (≈ 1.34 µM); MIC50 (Streptococcus pneumoniae [14]): 0.5 mg/L (≈ 1.34 µM); MIC90 (Streptococcus pneumoniae [14]): 0.5 mg/L (≈ 1.34 µM) |
| CC[C@H]1OC(=O)[C@H](C)[C@@H](O[C@H]2C[C@@](C)(OC)[C@@H](O)[C@H](C)O2)[C@H](C)[C@@H](O[C@@H]2O[C@H](C)C[C@H](N(C)C)[C@H]2O)[C@](C)(O)C[C@@H](C)C(=O)[C@H](C)[C@@H](O)[C@]1(C)O [ERYTHROMYCIN] |  |  |  |  | 8 (≈ 10.9 µM) | > 16 |  |  |  |  |  |  |  |  |  |  |  |  |  |  | MIC50 (Streptococcus pneumoniae [8]): 4 mg/L (≈ 5.45 µM); MIC90 (Streptococcus pneumoniae [8]): > 16 mg/L; MIC50 (Moraxella catarrhalis): 0.25 mg/L (≈ 0.341 µM); MIC90 (Moraxella catarrhalis): 0.25 mg/L (≈ 0.341 µM) |
| C[C@H]1COc2c(N3CCN(C)CC3)c(F)cc3c(=O)c(C(=O)O)cn1c23.C[C@H]1COc2c(N3CCN(C)CC3)c(F)cc3c(=O)c(C(=O)O)cn1c23.O [LEVOFLOXACIN] |  |  |  |  |  |  |  |  | 0.5 | 1 |  |  |  |  |  |  |  |  |  |  | MIC50 (Legionella pneumophila): 0.12 mg/L; MIC90 (Legionella pneumophila): 0.5 mg/L; MIC50 (Streptococcus pneumoniae [13]): 16 mg/L; MIC90 (Streptococcus pneumoniae [13]): > 16 mg/L |
| CC(=O)NC[C@H]1CN(c2ccc(N3CCOCC3)c(F)c2)C(=O)O1 [LINEZOLID] | 1 (≈ 2.96 µM) | 2 (≈ 5.93 µM) | 2 (≈ 5.93 µM) | 2 (≈ 5.93 µM) | 1 (≈ 2.96 µM) | 2 (≈ 5.93 µM) | 2 (≈ 5.93 µM) | 4 (≈ 11.9 µM) | > 64 | > 64 | 2 (≈ 5.93 µM) | 2 (≈ 5.93 µM) | 4 (≈ 11.9 µM) | 4 (≈ 11.9 µM) | 4 (≈ 11.9 µM) | 4 (≈ 11.9 µM) | 1 (≈ 2.96 µM) | 4 (≈ 11.9 µM) | 2 (≈ 5.93 µM) | 2 (≈ 5.93 µM) | MIC50 (Streptococcus pneumoniae [5]): 1 mg/L (≈ 2.96 µM); MIC90 (Streptococcus pneumoniae [5]): 1 mg/L (≈ 2.96 µM); MIC50 (Staphylococcus aureus [7]): 2 mg/L (≈ 5.93 µM); MIC90 (Staphylococcus aureus [7]): 4 mg/L (≈ 11.9 µM); MIC50 (Streptococcus pneumoniae [8]): 1 mg/L (≈ 2.96 µM); MIC90 (Streptococcus pneumoniae [8]): 1 mg/L (≈ 2.96 µM); MIC50 (Legionella pneumophila): 4 mg/L (≈ 11.9 µM); MIC90 (Legionella pneumophila): 16 mg/L (≈ 47.4 µM); MIC50 (Moraxella catarrhalis): 8 mg/L (≈ 23.7 µM); MIC90 (Moraxella catarrhalis): 8 mg/L (≈ 23.7 µM); MIC50 (Staphylococcus aureus [10]): 4 mg/L (≈ 11.9 µM); MIC90 (Staphylococcus aureus [10]): 4 mg/L (≈ 11.9 µM); MIC50 (Streptococcus pneumoniae [13]): 0.5 mg/L (≈ 1.48 µM); MIC90 (Streptococcus pneumoniae [13]): 1 mg/L (≈ 2.96 µM); MIC50 (Streptococcus pneumoniae [14]): 1 mg/L (≈ 2.96 µM); MIC90 (Streptococcus pneumoniae [14]): 1 mg/L (≈ 2.96 µM) |
| Cc1onc(-c2ccccc2)c1C(=O)N[C@@H]1C(=O)N2[C@@H]1SC(C)(C)[C@@H]2C(=O)O [OXACILLIN] | 0.12 (≈ 0.299 µM) | 0.25 (≈ 0.623 µM) |  |  |  |  |  |  |  |  | > 16 | > 16 | 32 (≈ 79.7 µM) | 32 (≈ 79.7 µM) | > 32 | > 32 | > 32 | > 32 | > 16 | > 16 |  |
| CC1(C)S[C@@H]2[C@H](NC(=O)Cc3ccccc3)C(=O)N2[C@H]1C(=O)O [PENICILLIN G] |  |  |  |  |  |  |  |  |  |  |  |  |  |  |  |  |  |  |  |  | MIC50 (Streptococcus pneumoniae [5]): 2 mg/L (≈ 5.98 µM); MIC90 (Streptococcus pneumoniae [5]): 4 mg/L (≈ 12 µM) |
| CN[C@H](CC(C)C)C(=O)N[C@H]1C(=O)N[C@@H](CC(N)=O)C(=O)N[C@H]2C(=O)N[C@H]3C(=O)N[C@H](C(=O)N[C@H](C(=O)O)c4cc(O)cc(O)c4-c4cc3ccc4O)[C@H](O)c3ccc(c(Cl)c3)Oc3cc2cc(c3O[C@@H]2O[C@H](CO)[C@@H](O)[C@H](O)[C@H]2O[C@H]2C[C@](C)(N)[C@H](O)[C@H](C)O2)Oc2ccc(cc2Cl)[C@H]1O [VANCOMYCIN] | 2 (≈ 1.38 µM) | 4 (≈ 2.76 µM) | 4 (≈ 2.76 µM) | > 16 |  |  | > 16 | > 16 |  |  | 2 (≈ 1.38 µM) | 4 (≈ 2.76 µM) | 1 (≈ 0.69 µM) | 1 (≈ 0.69 µM) | 1 (≈ 0.69 µM) | 4 (≈ 2.76 µM) | 4 (≈ 2.76 µM) | 8 (≈ 5.52 µM) | 2 (≈ 1.38 µM) | 4 (≈ 2.76 µM) | MIC50 (Staphylococcus aureus [7]): 1 mg/L (≈ 0.69 µM); MIC90 (Staphylococcus aureus [7]): 2 mg/L (≈ 1.38 µM); MIC50 (Staphylococcus aureus [10]): 1 mg/L (≈ 0.69 µM); MIC90 (Staphylococcus aureus [10]): 4 mg/L (≈ 2.76 µM) |
